Measurements reported in ChEMBL document CHEMBL3525987, “Assessment of exposure of metabolites in preclinical species and humans at steady state from the single-dose radiolabeled absorption, distribution, metabolism, and excretion studies: a case study” (Drug Metab Dispos, 2012).

Tests used:
Rattus norvegicus [1] = assay: AUC (0 to 24 hrs) in male Sprague-Dawley rat at 10 mg/kg, po administered as single dose via gavage; type: ADME, organism-based, Plasma; design: time < 24 hr, dose 10 mg/kg, dosed compound name [14C]lixivaptan, route oral; conditions: in vivo
Outline: (§1)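 Sprague-Dawley rats (9/gender) were fasted 18 h and gavaged once with [14C]lixivaptan at 10 mg/kg (10 ml/kg), about 29.8 µCi/mg, suspended in deionized water with pluronic F68. Plasma came by cardiac puncture under isoflurane at 1, 8 and 24 h (3/gender/time) and was extracted twice with 2 volumes of acetonitrile. C18 radio-HPLC with a flow scintillation detector gave percent of plasma radioactivity per peak.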

Homo sapiens [2] = assay: Drug level in human plasma at 100 mg, po administered as single dose measured after 12 hrs by liquid scintillation counting; type: ADME, organism-based; design: dosed compound name [14C]lixivaptan; conditions: in vivo
Outline: (§2)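 Healthy male volunteers fasted ≥10 h, given single oral 100 mg (200 µCi) [14C]drug as two 50-mg capsules with 250 ml water. Plasma (from ~50 ml blood) at 0.5, 2, 4, 8, 12, 24, 36 h, profiled per subject. Acetonitrile extraction, C18 radio-HPLC with 0.2% formic acid acetonitrile/water gradient, on-line radioactivity detection as % plasma radioactivity; ng-equiv/ml from % × total radioactivity.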

Homo sapiens [3] = assay: Drug level in human plasma at 100 mg, po administered as single dose measured after 0.5 hrs by liquid scintillation counting; type: ADME, organism-based; design: dosed compound name [14C]lixivaptan; conditions: in vivo; outline: as §2
Rattus norvegicus [4] = assay: Drug recovery in cage wash/debris of female Sprague-Dawley rat at 10 mg/kg, po administered as single dose via gavage measured after 168 hrs by liquid scintillation counting; type: ADME, organism-based; design: dose 10 mg/kg, dosed compound name [14C]lixivaptan, route oral; conditions: in vivo
Outline: (§3)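 Intact SD rats (3/gender) dosed by gavage with [14C]drug 10 mg/kg (10 ml/kg, pluronic F68/water), housed in metabolism cages; urine and feces at 0-8, 8-24 h, then every 24 h to 7 days. Urine counted by LSC; feces homogenized 20% w/w in water, combusted, trapped CO2 counted; cage wash/debris included; % of dose.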

Canis familiaris [5] = assay: Cmax as total radioactivity in male beagle dog plasma at 10 mg/kg, po administered as single dose by LC-MS/MS analysis; type: ADME, organism-based, Canis lupus familiaris; design: dose 10 mg/kg, dosed compound name [14C]lixivaptan, route oral; conditions: in vivo
Outline: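 Four male beagles were fasted 18 h and gavaged once with 10 mg/kg (2 ml/kg) [14C]lixivaptan as a 5.0 mg/ml water/pluronic F68 suspension. Jugular K2EDTA blood was sampled from 0.25 to 168 h. Plasma total radioactivity was counted by LSC as ng-equiv/ml and lixivaptan by validated LC-MS/MS. Noncompartmental Cmax, t1/2 and trapezoidal AUC were derived.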

[6] = Drug recovery in urine of male beagle dog at 10 mg/kg, po administered as single dose via gavage measured after 168 hrs by liquid scintillation counting; type: ADME, organism-based, Canis lupus familiaris; design: dose 10 mg/kg, dosed compound name [14C]lixivaptan, route oral; conditions: in vivo
Outline: (§4)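 Four male beagles got 10 mg/kg (2 ml/kg) [14C]drug suspension (5.0 mg/ml, pluronic F68/water, 1.04 µCi/mg) by gavage. Urine and feces collected over dry ice at 0-8, 8-24 h, then every 24 h to 7 days; urine by LSC, fecal homogenates combusted then LSC; cage wash/debris included; % of dose.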

Homo sapiens [7] = assay: Cmax as total radioactivity in human plasma at 100 mg, po administered as single dose by LC-MS/MS analysis; type: ADME, organism-based; design: dose 100 mg, route oral, dosed compound name [14C]lixivaptan; conditions: in vivo
Outline: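 Fasted healthy males took one oral 100 mg (200 µCi) [14C]lixivaptan dose. Plasma was drawn from predose to 144 h. Total radioactivity was measured by LSC and converted to ng-equiv/ml via the dose specific activity; lixivaptan by validated LC-MS/MS. Noncompartmental analysis: Cmax observed; kel by log-linear regression; AUC0-t by linear trapezoid; extrapolation as Cest/kel.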

[8] = Drug recovery in urine of female Sprague-Dawley rat at 10 mg/kg, po administered as single dose via gavage measured after 168 hrs by liquid scintillation counting; type: ADME, organism-based; design: dose 10 mg/kg, dosed compound name [14C]lixivaptan, route oral; conditions: in vivo; outline: as §3
Homo sapiens [9] = assay: Drug level in human plasma at 100 mg, po administered as single dose measured after 4 hrs by liquid scintillation counting; type: ADME, organism-based; design: dosed compound name [14C]lixivaptan; conditions: in vivo; outline: as §2
Homo sapiens [10] = assay: Drug level in human plasma at 100 mg, po administered as single dose measured after 36 hrs by liquid scintillation counting; type: ADME, organism-based; design: dosed compound name [14C]lixivaptan; conditions: in vivo; outline: as §2
Rattus norvegicus [11] = assay: AUC (0 to 24 hrs) in female Sprague-Dawley rat at 10 mg/kg, po administered as single dose via gavage; type: ADME, organism-based, Plasma; design: time < 24 hr, dose 10 mg/kg, dosed compound name [14C]lixivaptan, route oral; conditions: in vivo; outline: as §1
Rattus norvegicus [12] = assay: Half life as total radioactivity in female Sprague-Dawley rat plasma at 10 mg/kg, po administered as single dose via gavage by LC-MS/MS analysis; type: ADME, organism-based; design: dose 10 mg/kg, dosed compound name [14C]lixivaptan, route oral; conditions: in vivo
Outline: (§5)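 Jugular-vein cannulated SD rats (5/gender) given gavage [14C]drug 10 mg/kg in pluronic F68/water; K2EDTA blood 0.25-168 h with donor blood replacement. Parent by validated LC-MS/MS, radioactivity by LSC; Tmax observed; t1/2 = 0.693/kel by terminal log-linear regression.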

Rattus norvegicus [13] = assay: Half life as total radioactivity in male Sprague-Dawley rat plasma at 10 mg/kg, po administered as single dose via gavage by LC-MS/MS analysis; type: ADME, organism-based; design: dose 10 mg/kg, dosed compound name [14C]lixivaptan, route oral; conditions: in vivo; outline: as §5
Rattus norvegicus [14] = assay: AUC(0 to infinity) as total radioactivity in male Sprague-Dawley rat plasma at 10 mg/kg, po administered as single dose via gavage […]; type: ADME, organism-based; design: time infinity, dose 10 mg/kg, dosed compound name [14C]lixivaptan, route oral; conditions: in vivo
Outline: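 Jugular-cannulated Sprague-Dawley rats (5/gender) were fasted 18 h and gavaged once with 10 mg/kg [14C]lixivaptan suspended in water/pluronic F68. K2EDTA blood was taken at 0.25–168 h, with donor blood replaced from 1 h on. Total radioactivity was read by LSC (ng-equiv/ml) and parent by validated LC-MS/MS. Noncompartmental Cmax, log-linear kel and trapezoidal AUC followed.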

Rattus norvegicus [15] = assay: Total Drug recovery in female Sprague-Dawley rat at 10 mg/kg, po administered as single dose via gavage measured after 168 hrs by liquid scintillation counting; type: ADME, organism-based; design: dose 10 mg/kg, dosed compound name [14C]lixivaptan, route oral; conditions: in vivo; outline: as §3
Rattus norvegicus [16] = assay: Total Drug recovery in male Sprague-Dawley rat at 10 mg/kg, po administered as single dose via gavage measured after 168 hrs by liquid scintillation counting; type: ADME, organism-based; design: dose 10 mg/kg, dosed compound name [14C]lixivaptan, route oral; conditions: in vivo
Outline: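 Intact rats, 3/gender, given [14C]drug as a suspension in deionized water with pluronic F68 (10 ml/kg, ~29.8 μCi/mg), fasted 18 h before dosing, fed 4 h after. Urine and feces collected at 0-8, 8-24 h, then every 24 h for 7 days. Feces homogenized, combusted and counted; urine counted by LSC in duplicate. Recovery is % of dose, including cage wash/debris.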

Canis familiaris [17] = assay: Drug recovery in cage wash/debris of male beagle dog at 10 mg/kg, po administered as single dose via gavage measured after 168 hrs by liquid scintillation counting; type: ADME, organism-based, Canis lupus familiaris; design: dose 10 mg/kg, dosed compound name [14C]lixivaptan, route oral; conditions: in vivo; outline: as §4
Canis familiaris [18] = assay: Total Drug recovery in male beagle dog at 10 mg/kg, po administered as single dose via gavage measured after 168 hrs by liquid scintillation counting; type: ADME, organism-based, Canis lupus familiaris; design: dose 10 mg/kg, dosed compound name [14C]lixivaptan, route oral; conditions: in vivo
Outline: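 Four male dogs, fasted 18 h, given [14C]drug by gavage as a 5.0 mg/ml suspension in pluronic F68/deionized water (2 ml/kg, 1.04 μCi/mg), followed by a 10 ml water rinse. Urine and feces collected frozen over dry ice at 0-8, 8-24 h, then every 24 h for 7 days. Feces combusted before LSC; total includes cage wash/debris.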

[19] = Drug recovery in urine of male Sprague-Dawley rat at 10 mg/kg, po administered as single dose via gavage measured after 168 hrs by liquid scintillation counting; type: ADME, organism-based; design: dose 10 mg/kg, dosed compound name [14C]lixivaptan, route oral; conditions: in vivo; outline: as §3
Homo sapiens [20] = assay: AUC in human at 100 mg, po qd for 7 days; type: ADME, organism-based, Plasma; design: dosed compound name [14C]lixivaptan; conditions: in vivo, 168 h
Homo sapiens [21] = assay: Drug level in human plasma at 100 mg, po administered as single dose measured after 24 hrs by liquid scintillation counting; type: ADME, organism-based; design: dosed compound name [14C]lixivaptan; conditions: in vivo; outline: as §2

AUC (Rattus norvegicus [1]): 632 ng.Eq.hr/ml | Compound recovery (Homo sapiens [2]): 5.6% | Compound recovery (Homo sapiens [3]): 43.5% | Radiolabel recovery (Rattus norvegicus [4]): 3.51% | Cmax (Canis familiaris [5]): 3570 ngequiv/ml | Radiolabel recovery [6]: 7.95% | Cmax (Homo sapiens [7]): 1770 ngequiv/ml | Radiolabel recovery [8]: 7.6% | Compound recovery (Homo sapiens [9]): 8% | Compound recovery (Homo sapiens [10]): 3.6% | AUC (Rattus norvegicus [11]): 5580 ng.Eq.hr/ml | t1/2 (Rattus norvegicus [12]): 33.6 h | t1/2 (Rattus norvegicus [13]): 36.6 h | AUC (Rattus norvegicus [14]): 67100 ng.Eq.hr/ml | Radiolabel recovery (Rattus norvegicus [15]): 103% | Radiolabel recovery (Rattus norvegicus [16]): 99% | Radiolabel recovery (Canis familiaris [17]): 4.9% | Radiolabel recovery (Canis familiaris [18]): 95.9% | Radiolabel recovery [19]: 5.77% | AUC (Homo sapiens [20]): 1860 ng.Eq.hr/ml | Compound recovery (Homo sapiens [21]): 5.5%
Structure (SMILES): Cc1ccc(F)cc1[14C](=O)Nc1ccc(C(=O)N2Cc3cccn3Cc3ccccc32)c(Cl)c1
